Assay results from PMC6146057 (ACS chemical neuroscience, 2018).
Where two headings read alike, the source gives them in different places.

What was measured:
cytochrome P450 3A4 = cytochrome P450 3A4 (Homo sapiens, UniProt P08684); assay: CYP450 inhibition in human liver microsomes, 3A4; assay type: in vitro ADME
mice [1] = assay: High dose phenotypic mouse seizure liability screen; assay type: in vivo; conditions: 100 mg/kg i.p., up to 3 h
cytochrome P450 2C9 = cytochrome P450 2C9 (Homo sapiens, UniProt P11712); assay: CYP450 inhibition in human liver microsomes, 2C9; assay type: in vitro ADME
cytochrome P450 2C9, sequence (P11712 whole entry): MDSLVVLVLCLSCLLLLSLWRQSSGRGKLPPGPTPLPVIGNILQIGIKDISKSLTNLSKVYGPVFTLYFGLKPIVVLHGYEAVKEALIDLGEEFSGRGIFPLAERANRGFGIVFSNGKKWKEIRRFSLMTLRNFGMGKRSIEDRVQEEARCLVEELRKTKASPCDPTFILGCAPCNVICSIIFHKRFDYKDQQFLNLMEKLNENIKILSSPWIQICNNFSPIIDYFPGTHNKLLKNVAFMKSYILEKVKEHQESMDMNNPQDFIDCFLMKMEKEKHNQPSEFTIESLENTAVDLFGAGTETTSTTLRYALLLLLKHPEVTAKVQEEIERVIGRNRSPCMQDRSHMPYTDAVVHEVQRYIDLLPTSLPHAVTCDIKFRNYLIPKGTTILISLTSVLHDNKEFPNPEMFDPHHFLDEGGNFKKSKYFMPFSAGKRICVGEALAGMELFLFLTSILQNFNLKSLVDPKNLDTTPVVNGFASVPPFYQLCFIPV

[2] = Rat brain homogenate binding; assay type: in vitro ADME
dog M1 = target: T1, dog M1 (Canis lupus familiaris, UniProt A0A8I3RVA9); assay: Calcium mobilization assay, low expression M1 dog line; assay type: cell-based
T1 sequence (A0A8I3RVA9 1-460): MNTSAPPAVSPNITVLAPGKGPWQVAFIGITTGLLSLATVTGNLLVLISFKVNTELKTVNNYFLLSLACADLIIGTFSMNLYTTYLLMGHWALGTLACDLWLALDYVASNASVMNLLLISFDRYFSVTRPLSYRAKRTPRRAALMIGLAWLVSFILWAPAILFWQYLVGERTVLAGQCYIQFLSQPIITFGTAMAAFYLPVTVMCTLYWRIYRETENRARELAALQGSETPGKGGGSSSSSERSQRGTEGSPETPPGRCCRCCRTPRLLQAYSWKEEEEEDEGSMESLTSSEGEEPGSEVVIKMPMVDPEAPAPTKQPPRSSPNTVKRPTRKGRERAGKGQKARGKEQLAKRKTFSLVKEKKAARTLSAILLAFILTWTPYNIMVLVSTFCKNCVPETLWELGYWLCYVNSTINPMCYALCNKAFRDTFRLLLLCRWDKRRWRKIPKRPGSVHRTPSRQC

[3] = Cynomolgus monkey IV/PO PK study; assay type: in vivo
Procedure, shortened: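 Male cynomolgus monkeys (n = 3) received a single IV bolus of 1 mg/kg in ethanol:PEG400:saline (10:60:30, v/v/v) and a single oral dose of 3 mg/kg in 30% aqueous Captisol. Plasma PK parameters were calculated by noncompartmental analysis.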

rats [4] = assay: Modified Irwin Toxicology Battery in rats; assay type: in vivo, rat; conditions: 56.6 mg/kg i.p.
Procedure, shortened: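 Rats received vehicle or test compound at 56.6 mg/kg i.p. in 10% Tween 80 (2 mL/kg; n = 3) after baseline assessment. A blinded observer scored autonomic and somatomotor parameters at 15, 30, 60, 180 and […].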

cytochrome P450 1A2 = target: T2, cytochrome P450 1A2 (Homo sapiens, UniProt P05177); assay: CYP450 inhibition in human liver microsomes, 1A2; assay type: in vitro ADME
T2 sequence (P05177 1-516): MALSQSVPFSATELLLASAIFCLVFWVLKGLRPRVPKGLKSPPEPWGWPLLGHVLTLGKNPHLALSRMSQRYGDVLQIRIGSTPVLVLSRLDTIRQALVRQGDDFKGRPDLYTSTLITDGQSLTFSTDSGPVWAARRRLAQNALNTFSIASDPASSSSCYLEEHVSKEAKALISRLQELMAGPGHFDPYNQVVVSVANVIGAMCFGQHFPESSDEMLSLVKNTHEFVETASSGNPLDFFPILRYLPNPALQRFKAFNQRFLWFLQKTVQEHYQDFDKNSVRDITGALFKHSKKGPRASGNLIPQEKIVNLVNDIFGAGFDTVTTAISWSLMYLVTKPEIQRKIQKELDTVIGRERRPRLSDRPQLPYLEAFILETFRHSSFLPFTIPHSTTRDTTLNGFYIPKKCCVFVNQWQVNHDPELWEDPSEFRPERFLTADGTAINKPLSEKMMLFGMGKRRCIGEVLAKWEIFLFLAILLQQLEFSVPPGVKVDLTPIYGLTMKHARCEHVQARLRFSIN

rat M2-M5 = assay: Calcium mobilization selectivity, rat M2-M5; assay type: cell-based; conditions: Figure 4B
Procedure, shortened: (§1)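 Muscarinic receptor-expressing CHO cells were plated at 20,000 cells/well in medium without G418 the day before. They were loaded with 1.15 μM Fluo-4 AM for 45 min at 37 °C in HBSS with 20 mM HEPES and 2.5 mM probenecid. Test compound (10-point 1:3 series, top final 30 μM) was added for 2.5 min, then EC20 ACh for 1 min. Calcium flux was fitted with a four-parameter logistic curve.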

rat M1 = target: T3, rat M1 (Rattus norvegicus, UniProt P08482); assay: Calcium mobilization assay, rat M1 cell line; assay type: cell-based
T3 sequence (P08482 1-460): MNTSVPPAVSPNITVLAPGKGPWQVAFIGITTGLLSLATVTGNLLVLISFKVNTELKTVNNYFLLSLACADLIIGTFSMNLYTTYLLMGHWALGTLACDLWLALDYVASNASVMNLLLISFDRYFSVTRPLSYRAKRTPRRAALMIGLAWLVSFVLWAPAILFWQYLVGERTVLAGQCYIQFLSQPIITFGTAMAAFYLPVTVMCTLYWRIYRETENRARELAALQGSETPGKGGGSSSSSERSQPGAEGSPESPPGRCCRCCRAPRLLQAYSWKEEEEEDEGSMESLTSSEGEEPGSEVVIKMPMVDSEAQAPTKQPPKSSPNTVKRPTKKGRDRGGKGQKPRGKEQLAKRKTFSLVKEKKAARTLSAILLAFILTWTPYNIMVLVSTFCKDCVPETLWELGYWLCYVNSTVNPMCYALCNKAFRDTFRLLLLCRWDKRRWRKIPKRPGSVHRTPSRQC
Procedure, shortened: as §1

mice [5] = assay: Modified Irwin Toxicology Battery in mice; assay type: in vivo, mouse; conditions: 100 mg/kg i.p.
rats [6] = assay: Contextual fear conditioning, risperidone-induced deficit; assay type: in vivo, rat; conditions: 10 mg/kg VU0486846 coadministered with 3 mg/kg risperidone
[7] = male, cynomolgus monkey, plasma, intravenous, 1 mg/kg

cytochrome P450 3A4, sequence (P08684 whole entry): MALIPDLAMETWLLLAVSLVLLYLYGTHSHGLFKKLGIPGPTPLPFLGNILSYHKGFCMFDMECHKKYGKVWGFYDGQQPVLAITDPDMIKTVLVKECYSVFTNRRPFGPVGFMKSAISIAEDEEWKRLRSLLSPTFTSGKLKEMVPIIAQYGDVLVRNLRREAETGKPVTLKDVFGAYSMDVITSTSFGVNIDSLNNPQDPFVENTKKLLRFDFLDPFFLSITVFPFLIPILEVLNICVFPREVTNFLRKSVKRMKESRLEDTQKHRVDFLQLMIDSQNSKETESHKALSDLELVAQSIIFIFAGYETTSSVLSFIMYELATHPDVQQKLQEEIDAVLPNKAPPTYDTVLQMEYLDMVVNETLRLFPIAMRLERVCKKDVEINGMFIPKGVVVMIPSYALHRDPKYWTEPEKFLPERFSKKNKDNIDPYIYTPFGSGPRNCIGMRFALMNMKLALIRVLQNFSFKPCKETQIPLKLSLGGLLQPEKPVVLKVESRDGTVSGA

O=C(N[C@H]1CCCC[C@@H]1O)[C@H]1CN(Cc2ccc(-n3cccn3)cc2)c2ccccc2O1 [VU0486846, (2R)-N-[(1S,2S)-2-Hydroxycyclohexyl]-4-[(4-pyrazol-1-ylphenyl)-methyl]-2,3-dihydro-1,4-benzoxazine-2-carboxamide]
IC50 (cytochrome P450 3A4): 5 µM | Seizure liability (mice [1]): devoid of seizure liability | IC50 (cytochrome P450 2C9): 18.8 µM | fraction unbound [2]: 0.03 | EC50 (dog M1; M1 PAM EC50, dog M1 line, low expression): 0.38 µM | EC50 (dog M1; M1 PAM pEC50, dog M1 line, low expression): 0.389 µM | EC50 (dog M1; M1 agonist activity EC50, dog M1 line, compound alone): > 10 µM | Emax (dog M1; read-out: M1 PAM efficacy, % ACh Max): 78 ± 1% | Emax (dog M1; read-out: M1 agonist activity, % ACh Max): 18 ± 0.2% | Adverse events or cholinergic side effects in PK study ([3]; cynomolgus monkey PK study): No adverse events or cholinergic side effects | half-life ([3]; male, cynomolgus monkey, plasma, 1 mg/kg): 4.2 h | Vd [3, 7]: 1 L/kg | clearance [3, 7]: 18 mL/min/kg | bioavailability ([3]; male, cynomolgus monkey, plasma, po, 3 mg/kg): 37% | free brain levels (rats [4]): 32 nM | free terminal plasma exposure (rats [4]): 489 nM | total brain levels (rats [4]): 1.15 µM | total terminal plasma exposure (rats [4]): 4.4 µM | Cholinergic side effects or adverse effects (rats [4]; 3 h evaluation period): did not produce any cholinergic side effects or pronounced adverse effects | IC50 (cytochrome P450 1A2): > 30 µM | Activity at rat M2–M5 (selectivity) (rat M2-M5): highly selective | Activity at rat M2–M5 (selectivity) (rat M2-M5; listed as 16): inactive | EC50 (rat M1; M1 PAM pEC50, rat M1 cell line, high expression): 0.234 µM | EC50 (rat M1; M1 agonist activity EC50, rat M1 cell line, compound alone): 5.6 µM | EC50 (rat M1; M1 agonist activity pEC50, rat M1 cell line, compound alone): 5.37 µM | EC50 (rat M1; Rat M1 CRC EC50, Figure 4B): 0.253 µM | M1 agonist activity, % ACh (rat M1; rat M1 cell line, compound alone): 26 ± 6 % ACh | M1 PAM efficacy, % ACh Max (rat M1; rat M1 cell line, high expression): 83 ± 1 % ACh Max | free brain levels (mice [5]): 342 nM | free plasma levels (mice [5]): 2000 nM | total brain levels (mice [5]): 12.2 µM | total plasma levels (mice [5]): 18.2 µM | Cholinergic side effects or adverse effects (mice [5]; 3 h evaluation period): did not produce any cholinergic side effects or pronounced adverse effects | Conditioned freezing (rats [6]): restored conditioned freezing to vehicle-treated control levels
